RGS4 block: RGS4 inhibitors, primary screen, cell-based, HEK293 M3R inducible RGS4, calcium flux. Regulator of G-protein signaling 4 (Homo sapiens), P49798. Fluo-4 calcium flux; hits give high values; triggered by carbachol at its EC20. B-score at 10 µM. 310,000 tested, 0.45% active. AID 463165, 2010;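 active means B-score, a plate-corrected calcium signal, over three deviations above library mean, with baseline fluorescence within five deviations of library mean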;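 further: RGS4 expression induced by doxycycline in cells with stable M3 receptor; B-score is computed from the integrated fluorescence ratio over baseline after carbachol; higher B-score means a larger calcium signal and so more RGS4 inhibition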
Target sequence (P49798 whole entry, looked up): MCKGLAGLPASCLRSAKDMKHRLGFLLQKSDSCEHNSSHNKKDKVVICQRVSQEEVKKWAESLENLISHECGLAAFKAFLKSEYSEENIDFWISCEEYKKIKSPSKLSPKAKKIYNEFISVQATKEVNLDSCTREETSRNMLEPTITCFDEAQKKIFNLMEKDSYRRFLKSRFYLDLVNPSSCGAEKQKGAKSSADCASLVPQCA
MrgX1 antagonist: antagonists of human MrgX1 receptor, primary screen, HEK293 cells, Fluo-4 calcium flux; BAM8-22 antagonism; hits give low values; B-score at 10 µM; 310,000 tested, 1.3% active;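 active means calcium-response B-score plate-corrected more than 3 library SD below zero, starting fluorescence within 5 deviations, no agonist response on first addition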;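 further: peak minus trough fluorescence over baseline after final BAM8-22 challenge near maximal dose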
Target sequence (Q96LB2 whole entry, looked up): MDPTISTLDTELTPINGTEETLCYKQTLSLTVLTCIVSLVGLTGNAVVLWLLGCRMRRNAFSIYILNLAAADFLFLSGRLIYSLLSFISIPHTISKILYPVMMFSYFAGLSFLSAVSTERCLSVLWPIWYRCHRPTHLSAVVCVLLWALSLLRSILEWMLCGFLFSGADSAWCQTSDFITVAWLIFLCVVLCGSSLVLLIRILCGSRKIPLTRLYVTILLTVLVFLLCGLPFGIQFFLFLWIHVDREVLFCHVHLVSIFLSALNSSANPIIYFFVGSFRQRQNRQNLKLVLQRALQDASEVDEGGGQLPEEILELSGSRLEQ
RGS4 pot: RGS4 potentiators or activators, primary screen, cell-based, HEK293 M3R inducible RGS4, calcium flux | AID 463111, 2010 | carbachol calcium flux Fluo4; hits give low values | 310,000 tested, 0.92% active | B-score at 10 µM;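 active means B-score of the integrated calcium signal more than 4 SD below the library mean, with starting fluorescence not abnormally high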;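 further: negative B-score means reduced calcium response which marks RGS4 activation or potentiation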
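Assay system: HEK293 FlpIn-TREx cells, stable M3R, doxycycline-inducible RGS4 / Probe or stimulus: carbachol, ECmax concentration / Times: overnight RGS4 induction, 30 min dye load 37 °C, 20 min compound RT / Signal: kinetic calcium fluorescence imaging with Fluo4-AM dye, 2 µM / Measure: Agonist-evoked peak-minus-minimum fluorescence over baseline, integrated ratio, B score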
MrgX1 PAM: positive allosteric modulators of MrgX1, primary screen, HEK293 cells, Fluo-4 calcium flux; Mas-related G-protein coupled receptor member X1 (Homo sapiens), Q96LB2; FDSS; hits give high values; B-score at 10 µM; 310,000 tested, 0.63% active; AID 588675, 2011;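 active means plate-corrected calcium response at least 3 library SD above typical, normal starting fluorescence, not activating the receptor alone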;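 further: compound read alongside a low EC10 to EC30 dose of BAM8-22 agonist; peak minus trough fluorescence over baseline measured at the second addition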
MrgX1 ag: agonists of human MrgX1 receptor, primary screen, HEK293 cells, Fluo-4 calcium flux. B-score at 10 µM. 310,000 tested, 0.44% active. Fluo-4 calcium fluorescence, agonist mode; hits give high values. Mas-related G-protein coupled receptor member X1 (Homo sapiens), Q96LB2. AID 588627, 2011;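 active means calcium response B-score plate-corrected fluorescence ratio at least 3 library SD, with starting fluorescence B-score inside 5 SD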
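Assay system: stable human MrgX1 HEK293 cell line. Quantity: 15,000 cells per well. Schedule: cells plated overnight, dye loaded 0.5 h 37 °C, 0.5 h room temperature. Detection: Fluo-4 NW calcium-flux fluorescence, kinetic read. Read-out basis: peak-minus-minimum fluorescence over baseline, converted to B scores. Control set: positive and negative control wells on each plate.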
RGS4 inh valid: enhanced carbachol calcium response, M3R/RGS4 cells, RGS4 inhibitor project, cell-based, validation screen, HEK293 M3R/RGS4, calcium flux. shares compounds with RGS4 block. carbachol calcium Fluo-4 fluorescence; carbachol added at its EC20; 0 = buffer wells, 100 = carbachol control. calcium response, % at 10 µM. 1,700 tested, 65% active;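 active means duplicate-averaged calcium response above the buffer-only control mean plus 5 SD of those controls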;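 further: integrated fluorescence ratio F max minus min over baseline F0; higher response in RGS4-induced cells means RGS4 inhibition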
RGS4 uninduced: carbachol calcium response in non-induced M3R cells, confirmation, counter-screen for RGS4 inhibitor project, cell-based, HEK293 M3R | 1,900 tested, 20% active | shares compounds with RGS4 block | carbachol calcium Fluo-4; submaximal (EC20) carbachol stimulus; buffer wells 0%, carbachol control wells 100% | activity (percent), % at 10 µM; call rule not given here;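 further: RGS4 induction absent so cells express M3R without RGS4; higher means more calcium signal and flags a non-specific hit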
M3R basal Ca ctr: second counter-screen for RGS4 inhibitors: non-induced cells without carbachol. shares compounds with RGS4 block. HEK293 M3R/RGS4 non-induced, Fluo-4 calcium, no carbachol; normalised: buffer wells 0%, carbachol wells 100%. calcium response (agonist-mode artifact), % at 10 µM. 1,900 tested, 22% active;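 active means duplicate-averaged calcium rise in uninduced cells above buffer wells' mean plus 5 SD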
Numbers without * were called inactive; i = inactive; . = not tested or not shown. Compounds with a hit are over-represented: about 3.5% of the library has one in this group of screens.

SMILES	RGS4 block	MrgX1 antagonist	RGS4 pot	MrgX1 PAM	MrgX1 ag	RGS4 inh valid	RGS4 uninduced	M3R basal Ca ctr
Cc1cccc2cc(C(c3nnnn3C(C)(C)C)N(Cc3ccco3)CC3CCCO3)c(=O)[nH]c12 (stereo unspecified)	i	i	i	i	i	i	i	i
Cc1nnc2ccc(-c3ccc(NS(=O)(=O)c4ccccc4F)cc3)nn12	i	i	i	i	i	.	.	.
COc1ccc(CN2CC[C@@H](N3CCOCC3)[C@H](O)C2)cc1F	i	i	i	i	i	.	.	.
O=C(Cc1c(Cl)cccc1Cl)NC1=NCCS1	i	i	i	i	i	.	.	.
COCCNC(=S)N(CCO)Cc1cc2cc3c(cc2[nH]c1=O)OCCO3	i	i	i	i	i	i	i	i
COc1ccc(C(=O)/C=C2/C(=O)Nc3ccccc32)cc1	7*	i	i	i	i	16%*	i	i
O=C(Nc1ccccc1)C1=C(c2ccccc2)S(=O)(=O)CCS1(=O)=O	23*	.	i	.	.	47%*	i	i
CCS(=O)(=O)N1CCN(c2ccc(S(=O)(=O)N3CCOCC3)cc2)CC1	i	i	i	i	i	.	.	.
CCCCOc1ccc(/C=c2\sc3ncnn3c2=O)cc1	i	i	i	i	i	i	i	i
CCCNC(=O)c1nnsc1S(=O)c1ccc(Cl)cc1 (stereo unspecified)	7.2*	.	i	.	.	12%*	i	22%*
Nc1c(C(=O)c2ccccc2)oc2ccccc12	i	i	i	i	i	.	.	.
CC1(C)CC(CCNC(=O)CCl)(c2ccccc2)CCO1 (stereo unspecified)	i	i	i	i	i	.	.	.
Cc1cccc2sc(NNC(=O)c3ccc(S(=O)(=O)N4CCCC(C)C4)cc3)nc12 (stereo unspecified)	i	i	i	i	i	i	i	i
COc1ccc2[nH]c(=O)c(CN(Cc3ccccc3)Cc3nnnn3CC3CCCO3)cc2c1 (stereo unspecified)	i	i	i	i	i	.	.	.
COc1ccc(Cl)cc1/C=C1/C(=O)ON=C1C	i	i	i	i	i	.	.	.
COc1cccc(C(=O)NNC(=O)c2ccc3ccccc3c2O)c1	i	i	i	i	i	.	.	.
COc1ccc(N2C(=O)CC(N3CCN(S(=O)(=O)c4c(F)cccc4F)CC3)C2=O)cc1OC (stereo unspecified)	6.8*	i	i	i	i	9.0%*	i	i
O=C(N/N=C/c1ccncc1)c1ccc(COc2cccc3cccnc23)cc1	i	i	i	i	i	.	.	.
O=c1[nH]nc(-c2ccc(F)cc2)cc1Cc1ccc(F)cc1	i	i	i	i	i	.	i	i
Cc1ccc(-c2cc(-c3ccc4c(c3)OCO4)c(C#N)c(N)n2)o1	8.8*	i	i	i	i	i	i	i
COc1ccc(C(C[N+](=O)[O-])C2(c3ccc(OC)c(OC)c3)C(=O)c3ccccc3C2=O)cc1 (stereo unspecified)	16*	i	i	i	i	60%*	37%*	i
Cc1ccc(N2C(=O)Cc3ccccc3C2=O)cc1	i	i	i	i	i	i	i	i
O=C(c1ccco1)N1CCN(c2ncnc3c(-c4ccc(Cl)cc4)nsc23)CC1	5.2*	i	i	i	i	i	i	i
CC(=O)SC(C[N+](=O)[O-])c1cn(C(C)=O)c2ccccc12 (stereo unspecified)	16*	i	i	i	39*	63%*	29%*	34%*
COc1cc(C2CC(c3ccccc3)=NN2c2ccccc2)ccc1OCC(=O)O (stereo unspecified)	i	i	i	i	i	.	.	.
SMILES	RGS4 block	MrgX1 antagonist	RGS4 pot	MrgX1 PAM	MrgX1 ag	RGS4 inh valid	RGS4 uninduced	M3R basal Ca ctr
COC(=O)NC1(C(F)(F)F)C(=O)Nc2c1c(=O)n(C)c(=O)n2C (stereo unspecified)	i	i	i	i	i	.	.	.
O=C(/C=C/c1cccc([N+](=O)[O-])c1)c1ccc([N+](=O)[O-])o1	13*	i	i	i	i	30%*	i	i
CCOC(=O)CNC(=O)N1CCCC(CCC(=O)NCc2ccc(F)c(F)c2)C1 (stereo unspecified)	i	i	i	i	i	.	.	.
CCOn1c(=O)c(-c2ccc(OC)c(OC)c2)[n+]([O-])c2ccccc21	i	i	i	i	i	i	i	i
Cc1cc(NC(=O)Cc2c(F)cccc2Cl)no1	i	i	i	i	i	.	.	.
C=CCNC(=S)NNc1nc2c(c(=O)[nH]1)C1(CCCC1)Cc1ccccc1-2	9.8*	i	i	i	i	22%*	i	i
O=C(CCN1CCN(c2ccccc2)CC1)N/N=C/c1ccccc1O	i	i	i	i	i	.	.	.
CN1C/C(=C/c2ccsc2)C(=O)/C(=C/c2ccsc2)C1	6.8*	i	i	i	i	9.5%*	i	i
CC1=N/C(=C/c2cc(Br)cc(Br)c2O)C(=O)O1	i	i	i	i	i	.	.	.
C#CCOc1ccc(/C=C2/C(=O)N(c3cccc(C(=O)O)c3)N=C2C)cc1OC	6*	i	i	i	i	5.0%*	i	i
CCOc1ccc(N2C(=O)CC(Sc3ncccn3)C2=O)cc1 (stereo unspecified)	i	i	i	i	i	.	.	.
